The source of these data is ChEMBL document CHEMBL1151729 (J Med Chem, 2008).

The source made the active and inactive calls. The calls are words filed in the database; no cut-off is given here. A value given as a limit tells only on which side of the number the result lay.

The target of assay [1] is T1, Galectin-1 (Homo sapiens, UniProt P09382). In words: Binding affinity to galectin 1 at 20 degC by fluorescence polarization assay. In general terms: In fluorescence polarisation assays a small probe gives low polarisation when free and higher when bound to something large.
T1 sequence (P09382 whole entry): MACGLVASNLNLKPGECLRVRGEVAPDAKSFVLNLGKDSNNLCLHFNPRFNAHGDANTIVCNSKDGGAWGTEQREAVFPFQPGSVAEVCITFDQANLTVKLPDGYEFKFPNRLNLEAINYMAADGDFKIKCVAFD
The target of a further assay is Galectin-3 (Homo sapiens, UniProt P17931). Kind of assay: Binding affinity to galectin 3 at 20 degC by fluorescence polarization assay.
Chain of Galectin-3 (P17931 whole entry): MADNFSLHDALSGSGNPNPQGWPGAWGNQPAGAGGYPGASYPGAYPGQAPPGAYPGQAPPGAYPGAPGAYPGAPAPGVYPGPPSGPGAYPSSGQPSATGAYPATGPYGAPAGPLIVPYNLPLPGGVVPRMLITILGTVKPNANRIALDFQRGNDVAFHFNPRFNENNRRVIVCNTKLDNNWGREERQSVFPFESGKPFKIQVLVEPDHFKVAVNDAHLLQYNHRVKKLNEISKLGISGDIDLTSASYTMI
Another assay concerns the target T2, Galectin-8 (Homo sapiens, UniProt O00214).
T2 sequence (O00214 whole entry): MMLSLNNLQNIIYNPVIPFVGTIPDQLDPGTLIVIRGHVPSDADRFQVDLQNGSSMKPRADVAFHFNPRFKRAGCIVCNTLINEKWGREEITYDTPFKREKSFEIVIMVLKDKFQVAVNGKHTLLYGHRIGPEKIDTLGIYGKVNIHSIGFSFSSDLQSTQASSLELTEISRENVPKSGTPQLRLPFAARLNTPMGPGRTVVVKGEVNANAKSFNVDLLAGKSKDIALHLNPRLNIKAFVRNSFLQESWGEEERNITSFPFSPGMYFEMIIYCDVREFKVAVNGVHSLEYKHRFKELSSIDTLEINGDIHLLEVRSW
Kind of assay: (§1) Binding affinity to galectin 8N terminal domain at 20 degC by fluorescence polarization assay.

The target in the next assay is Galectin-9 (Homo sapiens, UniProt O00182). Kind of assay: Binding affinity to galectin 9N terminal domain at 0 degC by fluorescence polarization assay.
Chain of Galectin-9 (O00182 whole entry, the tested form may be a part): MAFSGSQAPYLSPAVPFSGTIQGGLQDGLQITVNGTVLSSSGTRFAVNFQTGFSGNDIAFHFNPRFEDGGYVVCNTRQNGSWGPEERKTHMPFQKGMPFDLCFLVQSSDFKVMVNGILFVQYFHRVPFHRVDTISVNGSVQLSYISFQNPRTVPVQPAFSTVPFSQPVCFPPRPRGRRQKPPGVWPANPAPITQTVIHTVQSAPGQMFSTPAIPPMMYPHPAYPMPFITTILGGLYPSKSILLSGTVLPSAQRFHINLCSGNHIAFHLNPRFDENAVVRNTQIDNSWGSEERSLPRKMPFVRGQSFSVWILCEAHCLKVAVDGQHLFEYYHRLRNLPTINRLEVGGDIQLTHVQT
For a further assay, the target named is Galectin-7 (Homo sapiens, UniProt P47929). In words: Binding affinity to galectin 7 at 0 degC by fluorescence polarization assay.
Chain of Galectin-7 (P47929 whole entry): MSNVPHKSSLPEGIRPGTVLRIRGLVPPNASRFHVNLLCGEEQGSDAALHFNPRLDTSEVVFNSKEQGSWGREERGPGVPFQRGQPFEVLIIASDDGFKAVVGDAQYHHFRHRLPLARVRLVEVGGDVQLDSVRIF
For assay [2], the target named is T1, Galectin-1. Kind of assay: Binding affinity to galectin 1 at 0 degC by fluorescence polarization assay.
Assay [3] concerns the target T3, Galectin-8 (Homo sapiens) (UniProt O00214).
T3 sequence (whole entry): T2 sequence (O00214 whole entry)
The description is as §1.

Assay [4] has as its system A549. In words: Antimigratory effect in human A549 cells assessed as cell motility at 100 nM after 24 hrs relative to control. In kind it is functional, cell-based. An outline of the steps: (§2)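 Cell motility of human A549 non-small-cell lung and PC-3 hormone-refractory prostate cancer cells measured by computer-assisted phase-contrast quantitative videomicroscopy over 12 h and 24 h with inhibitor at 1, 10 or 100 nM. Motility calculated in µm per hour and expressed as % of untreated control (100%). Triplicate experiments, mean ± SEM, Mann-Whitney test versus control.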

In assay [5] the test system is PC-3. In words: Antimigratory effect in human PC-3 cells assessed as cell motility at 1 nM after 24 hrs relative to control. In kind it is functional, cell-based. An outline of the steps:
as §2

For assay [6], the system named is A549. In words: Antimigratory effect in human A549 cells assessed as cell motility at 10 nM after 24 hrs relative to control. In kind it is functional, cell-based. An outline of the steps:
as §2

Assay [7] deals with PC-3. Kind of assay: Antimigratory effect in human PC-3 cells assessed as cell motility at 100 nM after 24 hrs relative to control. In kind it is functional, cell-based. An outline of the steps: as §2

Consider `O=C(O[C@H]1[C@@H](O)[C@@H](CO)O[C@@H](S[C@@H]2O[C@H](CO)[C@H](O)[C@H](OC(=O)c3ccc4ccccc4c3)[C@H]2O)[C@@H]1O)c1ccc2ccccc2c1`, for which the Kd at Galectin-1 [1] worked out at 14.7 µM; on Galectin-3, 10.7 µM; at Galectin-8, 100 µM; at Galectin-9 it was 2800 nM; on Galectin-7, 48 µM.

For `CO[C@@H]1O[C@H](CO)[C@@H](O[C@@H]2O[C@H](CO)[C@H](O)[C@H](NC(=O)c3cccc4ccccc34)[C@H]2O)[C@H](O)[C@H]1NC(C)=O`, the Kd at Galectin-3 was 4.4 µM; at Galectin-1 [2] it was 25 µM; on Galectin-9, over 100000 nM; on Galectin-7 it was 7.6 µM. Moreover, in assay [3], the outcome was Active.

Take `Cc1ccc(C(=O)O[C@H]2[C@@H](O)[C@@H](CO)O[C@@H](S[C@@H]3O[C@H](CO)[C@H](O)[C@H](OC(=O)c4ccc(C)cc4)[C@H]3O)[C@@H]2O)cc1`: the Kd on Galectin-1 [1] worked out at 10.3 µM; on Galectin-3, 3.6 µM; at Galectin-8, 135 µM; at Galectin-9 it was 15000 nM; at Galectin-7 it was 190 µM.

Take `COc1cccc(C(=O)N[C@H]2[C@@H](O)[C@@H](CO)O[C@@H](S[C@@H]3O[C@H](CO)[C@H](O)[C@H](NC(=O)c4cccc(OC)c4)[C@H]3O)[C@@H]2O)c1`: the Kd on Galectin-1 [2] came out at 2 µM; on Galectin-8, 100 µM; on Galectin-9 it was 1800 nM; on Galectin-7, 2.1 µM.

Turning to `O=C(N[C@H]1[C@@H](O)[C@@H](CO)O[C@@H](S[C@@H]2O[C@H](CO)[C@H](O)[C@H](NC(=O)c3ccc4ccccc4c3)[C@H]2O)[C@@H]1O)c1ccc2ccccc2c1`, the Kd is 0.16 µM at Galectin-3; 9.6 µM at Galectin-1 [2]; over 100 µM at Galectin-8; 730 nM at Galectin-9; 1.7 µM on Galectin-7.

Turning to `CO[C@@H]1O[C@H](CO)[C@@H](O[C@@H]2O[C@H](CO)[C@H](O)[C@H](O)[C@H]2O)[C@H](O)[C@H]1OC(=O)c1cccc2ccccc12`, the Kd on Galectin-3 stood at 2.5 µM; on Galectin-1 [2], 14 µM; on Galectin-8, 530 µM; at Galectin-9, 1600 nM; on Galectin-7 it was 54 µM.

For `O=C(O[C@H]1[C@@H](O)[C@@H](CO)O[C@@H](S[C@@H]2O[C@H](CO)[C@H](O)[C@H](OC(=O)c3ccccc3)[C@H]2O)[C@@H]1O)c1ccccc1`, the Kd at Galectin-1 [1] turned out to be 6.4 µM; on Galectin-3, 1.6 µM; at Galectin-8, 104 µM; at Galectin-9, 2200 nM; on Galectin-7, 22 µM.

Turning to `O=C(O[C@H]1[C@@H](O)[C@@H](CO)O[C@@H](S[C@@H]2O[C@H](CO)[C@H](O)[C@H](OC(=O)c3cccc4ccccc34)[C@H]2O)[C@@H]1O)c1cccc2ccccc12`, the Kd was determined as 16.8 µM on Galectin-1 [1]; 3.8 µM at Galectin-3; 24 µM at Galectin-8; 8300 nM at Galectin-9; 24 µM at Galectin-7. The outcome in the assay with A549 [4] and with PC-3 [5] was Active.

In the case of `CC(=O)N[C@@H]1[C@@H](O)[C@H](O[C@@H]2O[C@H](CO)[C@H](O)[C@H](O)[C@H]2O)[C@@H](CO)O[C@H]1O`, the Kd at Galectin-3 amounted to 59 µM; at Galectin-8 it was 1000 µM; at Galectin-9, 490000 nM; at Galectin-7 it was 550 µM.

Consider `COc1cccc(C(=O)O[C@H]2[C@@H](O)[C@@H](CO)O[C@@H](S[C@@H]3O[C@H](CO)[C@H](O)[C@H](OC(=O)c4cccc(OC)c4)[C@H]3O)[C@@H]2O)c1`, for which the Kd on Galectin-1 [1] came to 4.4 µM; at Galectin-3, 0.69 µM; on Galectin-8, 42 µM; on Galectin-9, 1400 nM; on Galectin-7 it was 22 µM. Besides, the result in the assay on A549 [6] and in the assay on PC-3 [7] was Active.

`O=C(N[C@H]1[C@@H](O)[C@@H](CO)O[C@@H](S[C@@H]2O[C@H](CO)[C@H](O)[C@H](NC(=O)c3ccccc3)[C@H]2O)[C@@H]1O)c1ccccc1`: the Kd at Galectin-1 [2] was 35 µM; on Galectin-9 it was 7000 nM; on Galectin-7 it was 4.3 µM. Besides, the outcome in [3] was Active.

As a reminder, the Kd is the equilibrium constant for the complex coming apart. A lower Kd goes with a tighter complex.
